Source: PubChem
NSD2 HMT inh: NSD2 (human) methyltransferase inhibition | actives 0.54% (n = 310,000) | inhibition, % at 12.5 µM | NSD2 peptide methylation, AlphaScreen, 120 min
DYRK1A inh: Dyrk1A (rat) kinase inhibition | Q63470 | ADP-Glo luminescence, NFATc1 peptide | inhibition, % at 12.5 µM | actives 0.43% (n = 310,000) | AID 504441;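 also: plate controls were vehicle with enzyme for no effect and no enzyme for full effect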
dFosB activator: enhances mouse delta FosB homodimer DNA binding. purified delta FosB, TAMRA-CDK5 oligo fluorescence polarization; percent of positive-control signal above neutral wells. P13346. activation, % at 25 µM. AID 493131. actives 0.99% (n = 340,000);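 active = mean activation above about 17%, with every replicate also reaching it, limit read from the data, passing the limit was not always enough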
SR-BI DiI-HDL act: enhances SR-BI lipid uptake from DiI-HDL; CHO ldlA[mSR-BI] cells, DiI-HDL uptake fluorescence, 3 h; 100 = double the neutral-control signal; activation, % at 12.5 µM; actives 0.096% (n = 320,000);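 active = mean replicate activation of at least 60% and every replicate at or above 60%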;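 also: 0% = median plate neutral-control signal and 100% = twice that signal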
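Material: SR-BI-overexpressing, LDLR-lacking CHO cells; schedule: compound exposure 3 h, 37 °C; reagent: DiI-labelled HDL at 10 µg/mL final; technique: bottom-read fluorescence, 550/595 nm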
SR-BI HDL uptake: mouse SR-BI HDL lipid transfer inhibition; Q61009; ldlA[mSR-BI] CHO cells, DiI-HDL uptake fluorescence, 3 h; inhibition, % at 12.5 µM; actives 0.96% (n = 320,000);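 active = mean replicate inhibition of at least 70% and a set share of replicates each scoring 70 or more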;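 also: 0% = median of neutral control wells and 100% = median of positive control wells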
CDK5 inh: CDK5/p35 (human) kinase inhibition. Q00535+Q15078. Recombinant CDK5/p35, ADP-Glo luminescence, 60 min. inhibition, % at 10 µM. actives 0.01% (n = 330,000);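 active = highest replicate inhibition of at least 50% and at least 75% of replicates reaching 50%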;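 also: plate controls were DMSO neutral control for no effect and GW8510 at 10 µM for full effect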
Target sequence (Q00535 whole entry, looked up): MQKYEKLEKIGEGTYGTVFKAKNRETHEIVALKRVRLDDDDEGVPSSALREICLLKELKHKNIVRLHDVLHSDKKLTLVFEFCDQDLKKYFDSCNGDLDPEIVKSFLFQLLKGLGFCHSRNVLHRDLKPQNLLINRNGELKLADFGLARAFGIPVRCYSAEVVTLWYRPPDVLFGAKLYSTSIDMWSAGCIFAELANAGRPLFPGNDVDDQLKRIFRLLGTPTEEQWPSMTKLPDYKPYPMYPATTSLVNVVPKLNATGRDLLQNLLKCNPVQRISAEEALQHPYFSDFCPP
Target sequence (Q15078 whole entry, looked up): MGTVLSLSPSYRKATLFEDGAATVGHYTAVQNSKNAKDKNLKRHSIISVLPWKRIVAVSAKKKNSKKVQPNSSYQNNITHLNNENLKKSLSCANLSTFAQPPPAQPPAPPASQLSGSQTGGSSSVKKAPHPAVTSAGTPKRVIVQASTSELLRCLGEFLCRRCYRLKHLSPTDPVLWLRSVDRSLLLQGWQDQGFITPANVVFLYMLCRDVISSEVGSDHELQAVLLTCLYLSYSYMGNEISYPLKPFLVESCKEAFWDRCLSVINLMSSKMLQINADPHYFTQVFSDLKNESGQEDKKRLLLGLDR
The depositor's hits bear a star; ? = inconclusive; . = not tested or not shown. Only some compounds are listed: those with a hit (about 2.5% of all), similar ones and a draw of the others. Rule as the data show it, unless noted: active = inhibition above about 50%; inactive = the rest.

SMILES	NSD2 HMT inh	DYRK1A inh	dFosB activator	SR-BI DiI-HDL act	SR-BI HDL uptake	CDK5 inh
COc1cccc(C(=O)NCCS(=O)(=O)NCc2ccccn2)c1	-2	-12	-1	-7	7	0
COCC1=C(C(=O)OC(C)OC(=O)OC(C)C)N2C(=O)[C@@H](NC(=O)/C(=N\OC)c3csc(N)n3)[C@H]2SC1 (some centres undefined)	.	14	3	-88	88*	3
COC(=O)c1ccc(N2CCN(C)CC2)c(NC(=O)c2ccc(Br)o2)c1	3	12	-9	-30	30	1
CCOc1ccccc1CNC(=O)C1CCN(S(=O)(=O)N2CCC(C)CC2)CC1	-2	.	.	.	.	.
O=C(CCS(=O)(=O)c1ccccc1)Nc1ccccc1-c1nc2ccccc2s1	-3	-2	1	-72	72*	1
Nc1c(C(=O)Nc2ccccc2)sc2nc3c(c(-c4ccco4)c12)CCC3	-3	-2	-9	-80	80*	1
O=C(NNc1nc(-c2ccccc2)cs1)c1ccccc1	0	1	6	-30	30	-3
O=C(N/N=C/c1ccccc1O)C(=O)Nc1ccccn1	0	8	-3	-88	88*	-1
CN(c1ccccc1)S(=O)(=O)c1cccc(NC(=O)c2cccc(C#N)c2)c1	3	.	-4	-42	42	0
O=C(N/N=C/c1cc([N+](=O)[O-])ccc1O)c1ccc2c(c1)OCCO2	0	-5	0	-131	131*	-5
COc1ccc(/C=C/C(=O)Nc2cccc(N3CCOCC3)c2)cc1OC	0	7	-4	-76	76*	-2
COCCSc1nc(N)c(NC(=O)c2ccc(OC)cc2)c(=O)[nH]1	0	15	-4	9	-9	-2
CCCS(=O)(=O)Nc1ccc(Nc2c3ccccc3nc3ccccc23)c(OC)c1	5	-2	54*	-80	80*	0
CCc1c(C(=O)N/N=C/c2ccc(OCc3ccc(F)cc3)c(OC)c2)nnn1-c1nonc1N	32	-6	?	-76	76*	2
COc1ccc(C2NCCc3c2[nH]c2ccccc32)cc1CSc1nc2ccccc2s1 (centres undefined)	2	-2	80*	22	-22	-1
C=CCN1C(=O)c2ccc(C(=O)NCCOc3ccccc3F)cc2C1=O	-1	1	-2	-2	2	-1
CN1CC[C@]2(CCN3CCc4c(oc5ccccc45)[C@@H]3C2)N(C)C1=O	.	3	-1	7	-7	0
COc1ccc(NC(=O)c2cc(C)nc3ccccc23)cc1S(=O)(=O)N1CCOCC1	-2	2	-3	-32	32	-2
O=C1CC(C(=O)O)(c2ccccc2)c2cccc(F)c21 (centres undefined)	9	-5	1	-3	3	0
CC(=O)c1c(C)[nH]c(C(=O)N2c3ccccc3CC2C)c1C (centres undefined)	.	0	-4	-72	72*	2
CCNC(=O)c1c(NC(C)=O)sc2c1CCCC2	1	-2	-11	-11	11	0
CN(C)S(=O)(=O)c1cccc(NC(=O)/C=C/c2ccccc2[N+](=O)[O-])c1	-3	0	1	-75	75*	0
N#C/C(=C\c1cc2c(cc1Br)OCO2)c1ccc(C(=O)O)cc1	4	.	-2	-1	1	-3
Cc1ccc(-c2nnc(N3CCN(C(=O)COc4cccc(C)c4)CC3)c3ccccc23)cc1	1	.	-5	-64	64	0
c1ccc(-c2nccc(-c3ccc(-n4cnc5ccccc54)cc3)n2)cc1	0	-1	130*	-65	65	4
SMILES	NSD2 HMT inh	DYRK1A inh	dFosB activator	SR-BI DiI-HDL act	SR-BI HDL uptake	CDK5 inh
CC(C)(C)c1nnc(N/N=C/c2cc(Br)ccc2O)n(N)c1=O	-5	15	10	-115	115*	1
CCCNC(=S)N1CCN(c2nc(C)nc3sc4c(c23)CCCC4)CC1	0	4	-10	-73	73*	2
Cc1ccc(-n2c(=O)c3sccc3n(CC(=O)NC3CCCC3)c2=O)cc1	-3	-4	?	.	.	1
O=C(CN1CCCC1)Nc1ccc(Br)cc1[N+](=O)[O-]	9	1	3	3	-3	0
CC[C@]1(C(=O)OC)[C@H]2C(=O)N(C)C(=O)[C@H]2[C@H]2CN=C(SCc3ccc(C(=O)OC)cc3)N21	.	-1	-7	.	.	-1
COc1ccc2sc(-c3ccc(N(C)C)cc3)c(-c3cnc(OC)nc3)c2c1	.	-4	-3	-82	82*	-1
CC(C)n1c(O)c(N=NC(=O)c2ccccc2NS(=O)(=O)c2cccs2)c2ccccc21	-1	0	30*	-14	14	2
Cc1ccc(NC(=O)c2ccc3ccccc3n2)cc1S(=O)(=O)N1CCOCC1	-2	-4	-9	-95	95*	-1
CCc1nc2ccc(C(=O)Nc3cccc(OCC(=O)N(C)C)c3)cn2c1N(C)Cc1ccc(N(C)C)cc1	25	.	.	.	.	.
COc1cccc(-c2nc(NC(C)(C)C)c3ccccc3n2)c1O	2	0	-7	-84	84*	-1
Cc1ccnc(NC(=O)c2cccc(NC(=O)c3ccccc3Cl)c2)c1	-1	.	.	.	.	.
CC(C)(C)c1ccc(-c2noc(CCC(=O)NC3CC3)n2)cc1	-4	.	.	.	.	.
COc1ccc(-n2c(SCC(=O)Nc3cc(C)c(NC(=O)c4ccccc4)cc3OC)nnc2-c2ccco2)cc1	5	.	.	.	.	.
COc1ccc(NC(=O)c2cc(-c3ccncc3)nc3ccc(Br)cc23)cc1OC	-3	-5	7	-83	83*	-3
CCn1c(SCC(=O)NC2CCS(=O)(=O)C2)nnc1-c1ccccc1 (centres undefined)	-4	.	2	21	-21	1
COc1ccc(/C=C2/Sc3ccc(C(=O)NCCN4CCCCCC4)cc3NC2=O)cc1	17	9	82*	-39	39	0
Cc1ccc(NC2=Nc3ccccc3N3C2=Nc2c(c(C)nn2-c2ccccc2)C3c2ccc(O)c(O)c2)cc1 (centres undefined)	-3	-5	-3	-119	119*	-4
COc1cc(NC(=O)CCS(=O)(=O)c2ccc3c(c2)oc(=O)n3C)cc(OC)c1OC	0	0	-1	12	-12	1
Cc1ccc(NC(=O)COC(=O)c2ccc(NC(=O)CC#N)cc2)cc1S(=O)(=O)N1CCOCC1	-1	.	-4	-27	27	1
O=C(O)CCCNc1cc(N2CCN(C(=O)c3ccco3)CC2)c2noc3c2c1C(=O)c1ccccc1-3	78*	13	-82	-3	3	1
O=C(N/N=C/c1c(O)ccc2ccccc12)c1ccc[n+](CCO)c1	8	1	1	-37	37	1
CN1CCN(S(=O)(=O)NC[C@H]2O[C@@H](n3cnc4c(N)ncnc43)[C@H](O)[C@@H]2O)CC1	.	.	-10	27	-27	0
CC1CCC(NC(=O)CCS(=O)(=O)c2ccc3c(c2)oc(=O)n3C)CC1 (centres undefined)	1	-1	-5	7	-7	0
O=C(COC(=O)c1ccc([N+](=O)[O-])o1)NC1CCCCC1	5	-2	1	-2	2	0
